The target of assay [1] is Human cRaf-1 C1 ZiF domain (Homo sapiens, UniProt P04049). Briefly: Retinoid binding by quenching of intrinsic protein.
The target of assay [2] is cRaf (Homo sapiens, UniProt P04049). The assay is classed as cell-based. In short, it runs like this:
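COS-7 cells transfected with Flag-cRaf by calcium phosphate, kept 2 d in serum-free phenol-red-free DME, then given retinoids and/or scavengers (100 mM sodium azide, 1 mM N-acetylcysteine). UVB-irradiated at 400 μw/cm2 and incubated at 37°C for set times. Flag-Raf pulled down with anti-Flag M2 and washed in 0.5 M NaCl. Kinase reaction: 200 ng His-MEK(K97M), 60 μM ATP plus [γ-32P]ATP, 20 min, 30°C.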

Assay [3] concerns the target Gst-Raf ZiF (human cRaf-1 ZiF domain) (Homo sapiens, UniProt P04049). In words: Retinol binding by fluorescence resonance energy transfer.
The test system of assay [4] is MAPK (phospho-ERK). Briefly: Peroxide activation of endogenous MAPK in Jurkat cells, phospho-ERK Western blot. It counts as cell-based. The following applies: 100 μM H2O2, different concentrations of retinol. In short, it runs like this: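 Jurkat cells grown serum-free and retinol-free, then given varying retinol concentrations. Activated 15 min later for 10 min with 100 μM H2O2. Endogenous MAPK activity read as phospho-ERK on Western blots.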

Assay [5] addresses PKCα (Mus musculus, UniProt P20444). Briefly: PKCα immunoprecipitation/kinase assay of H2O2-activated 3T3 cells. The assay is classed as cell-based. In short, it runs like this:
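3T3 cells retinol-depleted, some repleted 12 h with 2 μM retinol, then activated 10 min with graded H2O2 doses without staurosporine. Detergent lysates immunoprecipitated with PKCα antibody. Kinase activity measured in washed immunoprecipitates with H1 histone as substrate. Normalized data from six independent H2O2 titrations.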

Assay [6] concerns cRaf/MAPK (ERK1 and 2 phosphorylation). In words: Oxidative. The assay is classed as cell-based. As to conditions: 3T3 cells, 2 μM retinol.
Assay [7] concerns the target T1, S. cerevisiae PKC C1B ZiF domain (Saccharomyces cerevisiae, UniProt P24583).
T1 sequence (P24583 481-531 limits assumed): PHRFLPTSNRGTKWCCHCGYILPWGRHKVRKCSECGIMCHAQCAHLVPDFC
Briefly: Retinol binding by trp fluorescence quench, Gst fusion protein. In short, it runs like this: (§1)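 Gst-ZiF fusions expressed in E. coli BL21/DE3 and purified on glutathione-agarose to >90%. Constructs: Drosophila C1A aa 40–101; C1B aa 105–261 plus trp 262; Vav aa 464–518 plus trp 519. Protein at 250 nM in helium-degassed PBS, titrated stepwise with all-trans retinol from a methanol stock. Trp emission 330 nm (excitation 280 nm), corrected for inner filtering. Kd from nonlinear fit over at least four independent measurements.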

For assay [8], the target named is T2, Human PKCμ C1A ZiF domain (Homo sapiens, UniProt Q15139).
T2 sequence (Q15139 146-196 limits assumed): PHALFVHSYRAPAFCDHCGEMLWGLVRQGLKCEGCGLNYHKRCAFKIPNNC
Described as above. In short, it runs like this: as §1

The target in assay [9] is Drosophila PKC C1A ZiF domain (Drosophila melanogaster, UniProt P05130). The assay is described as above. The method, boiled down: as §1
For assay [10], the target named is T3, Human Vav C1 ZiF domain (Homo sapiens, UniProt P15498).
T3 sequence (P15498 with tags, fused parts or gaps): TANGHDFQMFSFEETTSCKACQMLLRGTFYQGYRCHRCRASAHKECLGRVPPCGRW
The description is as above. The method, boiled down: as §1

Assay [11] concerns the target Drosophila PKC C1B ZiF domain (Drosophila melanogaster, UniProt P05130). Described as above. In short, it runs like this:
as §1

Assay [12] has as its target Human PKCδ C1A ZiF domain (Homo sapiens, UniProt Q05655). The assay is described as above. The method, boiled down:
as §1

The target of assay [13] is Human PKCα C1A ZiF domain (Homo sapiens, UniProt P17252). The description is as above. The method, boiled down:
as §1

Assay [14] concerns the target T4, Human PKCμ C1B ZiF domain (Homo sapiens, UniProt Q15139).
T4 sequence (Q15139 270-320 limits assumed): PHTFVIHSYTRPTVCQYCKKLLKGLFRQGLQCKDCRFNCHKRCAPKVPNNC
Described as above. In short, it runs like this: as §1

Assay [15] addresses Human PKCα C1B ZiF domain (Homo sapiens, UniProt P17252). The description is as above. The method, boiled down: as §1
Assay [16] deals with Human PKCδ C1B ZiF domain (Homo sapiens, UniProt Q05655). In words: Retinol binding by trp fluorescence quench, Gst fusion protein.
Sequence of Human PKCδ C1B ZiF domain (Q05655 231-280): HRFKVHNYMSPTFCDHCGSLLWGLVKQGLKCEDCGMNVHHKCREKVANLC
In assay [17] the target is T5, S. cerevisiae PKC C1A ZiF domain (Saccharomyces cerevisiae, UniProt P24583).
T5 sequence (P24583 414-461 limits assumed): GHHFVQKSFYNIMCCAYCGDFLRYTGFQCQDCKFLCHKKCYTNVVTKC
The assay is described as above.

The target of assay [18] is T6, Human PKCζ C1 ZiF domain (Homo sapiens, UniProt Q05513).
T6 sequence (Q05513 130-180 limits assumed): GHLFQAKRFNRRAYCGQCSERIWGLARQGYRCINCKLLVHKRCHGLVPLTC
The assay is described as above.

The structures appear in SMILES notation. Read-outs that look alike come from different tables or passages of the source.

Sequence of cRaf (P04049 whole entry): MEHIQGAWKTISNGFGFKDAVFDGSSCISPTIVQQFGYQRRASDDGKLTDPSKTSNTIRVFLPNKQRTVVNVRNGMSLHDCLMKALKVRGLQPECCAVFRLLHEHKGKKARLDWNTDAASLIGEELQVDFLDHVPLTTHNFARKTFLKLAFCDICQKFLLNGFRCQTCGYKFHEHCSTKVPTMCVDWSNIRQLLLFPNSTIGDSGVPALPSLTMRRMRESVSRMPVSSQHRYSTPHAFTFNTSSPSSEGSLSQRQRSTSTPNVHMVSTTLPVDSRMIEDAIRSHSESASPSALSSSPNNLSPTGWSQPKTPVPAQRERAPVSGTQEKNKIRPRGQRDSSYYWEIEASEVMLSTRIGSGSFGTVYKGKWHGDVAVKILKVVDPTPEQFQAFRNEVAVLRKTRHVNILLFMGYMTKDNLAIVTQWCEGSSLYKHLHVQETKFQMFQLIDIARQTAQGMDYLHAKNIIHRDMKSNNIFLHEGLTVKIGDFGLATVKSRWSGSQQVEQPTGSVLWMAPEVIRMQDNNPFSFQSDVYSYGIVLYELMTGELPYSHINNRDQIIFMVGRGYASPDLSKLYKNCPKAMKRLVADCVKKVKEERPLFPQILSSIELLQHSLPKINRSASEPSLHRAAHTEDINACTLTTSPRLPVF
Sequence of Human PKCδ C1A ZiF domain (Q05655 159-209): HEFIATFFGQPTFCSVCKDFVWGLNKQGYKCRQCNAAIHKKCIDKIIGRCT

For the molecule `CC(C=CC=C(C)C(O)CO)=CC=C1C(C)=CCCC1(C)C` (stereo not shown) [14HRR, 14-hydroxy-retro-retinol], the “Binding to native Gst-Raf4–256 (fluorescence quenching)” value in assay [1] (1-μM protein solution, native protein) is listed as “saturable binding”.

As for `CC(=O)N[C@@H](CS)C(=O)O` [N-acetylcysteine], the “Effect on UVB-induced Raf activation” value in [2] (N-acetylcysteine 1 mM) was “abolished the Raf activation”.

On to `[2H]O[2H]` [deuterated water], for which, in assay [2] (addition of deuterated water), the “Effect on UVB-induced Raf activity” value is on record as “distinct, though moderate, enhancement”.

Broadly, the Kd is the free concentration of one partner at which half of the binding sites on the other are occupied at equilibrium, for simple one-to-one binding. Read a high Kd as a looser complex. For the molecule `CC1=C(/C=C/C(C)=C/C=C/C(C)=C/CO)C(C)(C)CCC1` [retinol, all-trans retinol], the Kd in assay [3] is 0.0258 µM; in [7] it was > 0.5 µM; in [1] (Binding constant, cRaf-1 amino acids 136–195, trp fluorescence quench, ± SE) it was 0.022 ± 0.0035 µM; in assay [8] it was 0.0181 ± 0.008 µM; in [9], 0.0185 ± 0.0037 µM; in assay [10], > 0.5 µM. Also, the Kd in [11] was > 0.5 µM; in assay [12] it was 0.0952 ± 0.0013 µM; in assay [13], 0.0207 ± 0.004 µM; in [14] it was 0.0173 ± 0.004 µM; in assay [15], > 0.5 µM; in assay [16], 0.0673 ± 0.0013 µM. The Kd worked out at 0.0179 ± 0.0051 µM in [17] and 0.0341 ± 0.0067 µM in [18]. Further, the FRET signal entry in [3] (truncated Gst-Raf Zif136–186 lacking trp 187) is “did not elicit a FRET signal”. For the same molecule, the “Enhancement of MAPK activation by peroxide” value in assay [4] is listed as “dose-dependent enhancement”. Further, the “Activation of PKC by phorbol ester” value in [5] (150 nM phorbol ester) is reported as “not significantly enhanced”. The “Increase of PKCα kinase activity at maximum stimulation over unstimulated cells” value in assay [5] (3T3 cells, 200 μM H2O2, in the presence of 2 μM retinol, 6 experiments) was found to be 20 fold. Further, in assay [5] (data not shown), the “Optimum dose for enhancement of PKCα activation” value is 1 µM. For the same molecule, the “Overall retinol enhancement effect on PKCα kinase activity” value in assay [5] (presence vs absence of retinol, 200 μM H2O2) was 3 fold. The “Intrinsic PKC activation by retinol alone” value in [5] (without H2O2) is “no intrinsic PKC activation”. Also, the “MAPK activity in retinol-repleted compared with retinol-deficient cultures” value in assay [6] (300 μM H2O2, peak at 10–15 min, phosphorylated p42) is “two- to threefold higher”. In addition, the “MAPK activation by 5% FBS, retinol-sufficient vs retinol-deficient cultures” value in assay [6] (5% FBS) was “no differences”. The “Augmentation of UVB-induced Raf kinase activity” value in [2] (COS cells replenished with 2 μM retinol, UVB) was determined as 2.2 ± 0.4 fold.

`[N-]=[N+]=[N-].[Na+]` [sodium azide]: in assay [2] (sodium azide 100 mM), the “Effect on UVB-induced Raf activation” value is recorded as “abolished the Raf activation”.

The record behind these values is article PMC2193291 (The Journal of Experimental Medicine, 2000).
